# Experimental data from ChEMBL document CHEMBL3526050, “Elucidation of the metabolic pathways and the resulting multiple metabolites of almorexant, a dual orexin receptor antagonist, in humans” (Drug Metab Dispos, 2013).
# Experiments:
# [1] = Drug level in feces of healthy human treated with [14C]almorexant at 200 mg, po dosed as single dose; type: ADME, organism-based; details: in vivo
# Procedure, shortened: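 Feces pooled by weight across 6 subjects (0–48 to 192–332 h) and extracted three times with acetonitrile, then dried and reconstituted. Analyzed by radio-LC-MS/MS with a methanol/acetonitrile gradient and scintillation-counted fractions. Procedural recovery was 73.0%. Reported as percent of administered radioactive dose.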
# Blood [2] = test: Half life in healthy human whole blood assessed as radioactivity at 200 mg, po dosed as single dose; type: ADME, organism-based; details: in vivo
# Procedure, shortened: (§1)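 Six fasted healthy male subjects given one oral capsule of 200 mg almorexant with about 84 µCi 14C. EDTA blood taken pre-dose to 240 h. Whole blood (solubilized, peroxide-treated) and plasma counted in triplicate by liquid scintillation. Noncompartmental PK: Cmax/Tmax read directly, linear trapezoidal AUC extrapolated via λz, t1/2 = ln2/λz. Geometric mean (95% CI), Tmax median (range).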
# [3] = Ratio of drug level in whole blood to plasma in healthy human at 200 mg, po dosed as single dose; type: ADME, organism-based; details: whole blood and plasma; procedure, shortened: as §1
# Plasma [4] = test: Half life in healthy human plasma assessed as radioactivity at 200 mg, po dosed as single dose; type: ADME, organism-based; details: in vivo; procedure, shortened: as §1
# Homo sapiens [5] = test: Drug level in healthy human at 200 mg, po dosed as single dose relative to total radioactivity; type: ADME, organism-based; details: in vivo
# Procedure, shortened: (§2)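 Plasma from 6 subjects given one 200 mg oral 14C dose, pooled over at least 2 time points and acetonitrile-precipitated. Radio-LC-MS/MS used a C18 column with ammonium formate pH 4.0/acetonitrile gradient and 0.15-min fractions scintillation-counted. Peak radioactivity converted to ng-equivalents/mL to give AUC0-t. Co-eluting metabolites grouped and expressed relative to parent AUC and to total radioactivity.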
# [6] = Half life in healthy human at 200 mg, po dosed as single dose; type: ADME, organism-based; details: in vivo
# Procedure, shortened: (§3)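 Plasma parent and metabolites M3, M5, M6, M8 after one 200 mg oral 14C dose in 6 fasted male subjects, sampled 0.17–240 h. Validated LC-MS/MS with penta-deuterated internal standards and positive ESI. Low range 0.4/1.0–100 ng/mL using supported liquid extraction, high range 50–1000 ng/mL using protein precipitation. Noncompartmental analysis, geometric means (95% CI), Tmax median (range).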
# [7] = AUC (0 to infinity) in healthy human at 200 mg, po dosed as single dose; type: ADME, organism-based; parameters: dose 200 mg, route oral, time infinity; details: plasma; procedure, shortened: as §3
# Homo sapiens [8] = test: AUC (0 to t) in healthy human at 200 mg, po dosed as single dose; type: ADME, organism-based, Plasma; details: in vivo; procedure, shortened: as §2
# Blood [9] = test: Tmax in healthy human whole blood assessed as radioactivity at 200 mg, po dosed as single dose; type: ADME, organism-based; details: in vivo; procedure, shortened: as §1
# [10] = Drug excretion in healthy human urine assessed as total radioactivity at 200 mg, po dosed as single dose; type: ADME, organism-based; details: in vivo
# Procedure, shortened: (§4)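 Urine collected in 8-h then 24-h intervals, and all feces for 10 days (longer if recovery <90%) after one 200 mg oral 14C dose in 6 fasted males. Urine counted directly by liquid scintillation. Feces homogenized in water, and about 300 mg aliquots combusted before counting, done in triplicate. Stearic acid 14C quality controls were included.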
# [11] = Drug excretion in healthy human feces assessed as total radioactivity at 200 mg, po dosed as single dose; type: ADME, organism-based; details: in vivo; procedure, shortened: as §4
# Homo sapiens [12] = test: AUC (0 to t) in healthy human assessed as total radioactivity at 200 mg, po dosed as single dose; details: in vivo
# Plasma [13] = test: Tmax in healthy human plasma assessed as radioactivity at 200 mg, po dosed as single dose; type: ADME, organism-based; details: in vivo; procedure, shortened: as §1
# Homo sapiens [14] = test: Toxicity in healthy human assessed as incidence of adverse events at 200 mg, po dosed as single dose; type: organism-based; details: in vivo
# Homo sapiens [15] = test: Toxicity in healthy human assessed as effect on ECG variables parameters at 200 mg, po dosed as single dose; type: organism-based; details: in vivo
# [16] = Cmax in healthy human at 200 mg, po dosed as single dose; type: ADME, organism-based; parameters: dose 200 mg, route oral; details: in vivo; procedure, shortened: as §3
# [17] = Tmax in healthy human at 200 mg, po dosed as single dose; type: ADME, organism-based; details: in vivo; procedure, shortened: as §3
# Homo sapiens [18] = test: Tlast in healthy human assessed as total radioactivity at 200 mg, po dosed as single dose; type: ADME, organism-based; details: in vivo
# Homo sapiens [19] = test: Cmax in healthy human assessed as total radioactivity at 200 mg, po dosed as single dose; type: ADME, organism-based; parameters: dose 200 mg, route oral; details: in vivo; procedure, shortened: as §1
# Homo sapiens [20] = test: Toxicity in healthy human assessed as effect on vital signs parameters at 200 mg, po dosed as single dose; type: organism-based; details: in vivo
# Blood [21] = test: AUC (0 to infinity) in healthy human whole blood assessed as radioactivity at 200 mg, po dosed as single dose; type: ADME, organism-based; parameters: dose 200 mg, route oral, time infinity; details: in vivo; procedure, shortened: as §1
# Homo sapiens [22] = test: Toxicity in healthy human at 200 mg, po dosed as single dose; type: organism-based; details: in vivo
# Homo sapiens [23] = test: Tlast in healthy human at 200 mg, po dosed as single dose; type: ADME, organism-based; details: in vivo; procedure, shortened: as §2
# Blood [24] = test: Cmax in healthy human whole blood assessed as radioactivity at 200 mg, po dosed as single dose; type: ADME, organism-based; parameters: dose 200 mg, route oral; details: in vivo; procedure, shortened: as §1
# Homo sapiens [25] = test: Toxicity in healthy human assessed as effect on clinical laboratory parameters at 200 mg, po dosed as single dose; type: organism-based; details: in vivo
# Homo sapiens [26] = test: Tmax in healthy human assessed as total radioactivity at 200 mg, po dosed as single dose; type: ADME, organism-based; details: in vivo; procedure, shortened: as §1
# Plasma [27] = test: AUC (0 to infinity) in healthy human plasma assessed as radioactivity at 200 mg, po dosed as single dose; type: ADME, organism-based; parameters: dose 200 mg, time infinity, route oral; details: in vivo; procedure, shortened: as §1
# Plasma [28] = test: Drug level in plasma of healthy human treated with [14C]almorexant at 200 mg, po dosed as single dose; type: ADME, organism-based; details: in vivo; procedure, shortened: as §2
# Plasma [29] = test: Cmax in healthy human plasma assessed as radioactivity at 200 mg, po dosed as single dose; type: ADME, organism-based; parameters: dose 200 mg, route oral; details: in vivo; procedure, shortened: as §1
# Homo sapiens [30] = test: Cmax in healthy human treated with [14C]almorexant at 200 mg, po dosed as single dose; type: ADME, organism-based; parameters: dose 200 mg, route oral; details: in vivo
# Homo sapiens [31] = test: AUC (0 to infinity) in healthy human treated with [14C]almorexant at 200 mg, po dosed as single dose; type: ADME, organism-based, Plasma; parameters: dose 200 mg, route oral, time infinity; details: in vivo
# Homo sapiens [32] = test: Half life in healthy human treated with [14C]almorexant at 200 mg, po dosed as single dose; type: ADME, organism-based; details: in vivo; procedure, shortened: as §3
# Homo sapiens [33] = test: Tmax in healthy human treated with [14C]almorexant at 200 mg, po dosed as single dose; type: ADME, organism-based; details: in vivo; procedure, shortened: as §3
# Homo sapiens [34] = test: Drug level in healthy human treated with [14C]almorexant at 200 mg, po dosed as single dose relative to almorexant; type: ADME, organism-based; details: in vivo; procedure, shortened: as §2
# Homo sapiens [35] = test: AUC (0 to t) in healthy human treated with [14C]almorexant at 200 mg, po dosed as single dose; type: ADME, organism-based, Plasma; details: in vivo; procedure, shortened: as §2
# Homo sapiens [36] = test: Tlast in healthy human treated with [14C]almorexant at 200 mg, po dosed as single dose; type: ADME, organism-based; details: in vivo; procedure, shortened: as §2
# Homo sapiens [37] = test: Drug level in healthy human treated with [14C]almorexant at 200 mg, po dosed as single dose relative to total radioactivity; type: ADME, organism-based; details: in vivo; procedure, shortened: as §2
# [38] = Tmax in po dosed healthy human; type: ADME, organism-based; details: in vivo
# [39] = Tmax in po dosed healthy human receiving additional evening dose; type: ADME, organism-based; details: in vivo
# [40] = Clearance in po dosed healthy human; type: ADME, organism-based; details: in vivo
# [41] = Terminal half life in po dosed healthy human; type: ADME, organism-based; details: in vivo, read-out: beta t1/2 (converted)
# [42] = Absolute bioavailability in po dosed healthy human; type: ADME, organism-based; details: in vivo
# Homo sapiens [43] = test: Volume of distribution in po dosed healthy human; type: ADME, organism-based; details: in vivo
smiles,measurement,setting,value
CNC(=O)[C@@H](c1ccccc1)[n+]1ccc2cc(O)c(OC)cc2c1CCc1ccc(C(F)(F)F)cc1,Drug metabolism,[1],metabolite_detected
CNC(=O)[C@@H](c1ccccc1)N1CCc2cc(O)c(O)cc2[C@@H]1CCc1ccc(C(F)(F)F)cc1,Drug metabolism,[1],metabolite_detected
CNC(=O)[C@@H](c1ccccc1)N1CCc2cc(OC)c(OC)cc2[14C@@H]1CCc1ccc(C(F)(F)F)cc1,t1/2,Blood [2],39 h
same,blood plasma ratio,[3],0.51
same,t1/2,Plasma [4],78 h
same,Drug uptake,Homo sapiens [5],0.11%
same,half-life,[6],17.8 h
same,AUC(0-inf),[7],262 ng·h/mL
same,AUCt,Homo sapiens [8],61.2 ng.Eq.hr/ml
same,Tmax,Blood [9],1 h
same,Drug excretion,[10],8.34%
same,Drug metabolism,[1],metabolite_detected
same,Drug excretion,[11],38.7%
same,AUC(0-t),Homo sapiens [12],54100 ng.Eq.hr/ml
same,Tmax,Plasma [13],1 h
same,Activity,Homo sapiens [14],Non-toxic
same,Activity,Homo sapiens [15],Non-toxic
same,Cmax,[16],113 ng/mL
same,Tmax,[17],0.8 h
same,Tlast,Homo sapiens [18],300 h
same,Cmax,Homo sapiens [19],1050 ng.Eq/ml
same,Activity,Homo sapiens [20],Non-toxic
same,AUC,Blood [21],26321 ng.Eq.hr/ml
same,Activity,Homo sapiens [22],Non-toxic
same,Tlast,Homo sapiens [23],1.6 h
same,Cmax,Blood [24],678 ng.Eq/ml
same,Activity,Homo sapiens [25],Non-toxic
same,Tmax,Homo sapiens [26],1.6 h
same,AUC,Plasma [27],51547 ng.Eq.hr/ml
same,Drug metabolism,Plasma [28],metabolite_detected
same,Cmax,Plasma [29],1060 ng.Eq/ml
CNC(=O)[C@@H](c1ccccc1)N1CCc2cc(OC)c(O)cc2[C@@H]1CCc1ccc(C(F)(F)F)cc1,Drug metabolism,[1],metabolite_detected
same,Cmax,Homo sapiens [30],61.4 ng/mL
same,AUC,Homo sapiens [31],386 ng·h/mL
same,t1/2,Homo sapiens [32],21.7 h
same,Tmax,Homo sapiens [33],1 h
same,Drug metabolism,Plasma [28],metabolite_detected
CNC(=O)[C@@H](c1ccccc1)N1CCc2cc(O)c(OC)cc2[C@@H]1CCc1ccc(C(F)(F)F)cc1,Drug metabolism,[1],metabolite_detected
same,Cmax,Homo sapiens [30],25.7 ng/mL
same,AUC,Homo sapiens [31],160 ng·h/mL
same,t1/2,Homo sapiens [32],22.1 h
same,Tmax,Homo sapiens [33],0.8 h
same,Drug metabolism,Plasma [28],metabolite_detected
COc1cc2c(cc1OC)[C@H](CCc1ccc(C(F)(F)F)cc1)NC[C@H]2O (racemic),Drug uptake,Homo sapiens [34],28.1%
same,AUCt,Homo sapiens [35],17.2 ng.Eq.hr/ml
same,Tmax,[17],1.6 h
same,Tlast,Homo sapiens [36],1.6 h
same,Drug uptake,Homo sapiens [37],0.03%
CNC(=O)[C@@H](c1ccccc1)N1CCc2cc(OC)c(OC)cc2[C@@H]1CCc1ccc(C(F)(F)F)cc1 [ALMOREXANT],Tmax,[38],0.8 h
same,Tmax,[39],3 h
same,CL/F,[40],717 mL/min
same,half-life,[41],17.8 h
same,bioavailability,[42],11.4%
same,Vd,Homo sapiens [43],683 L
